Compound activity as filed in PubChem BioAssay.
A selection: hits, their analogues and other compounds. The true share with any hit is near 1.5%.
ZTA counter – ZTA (EBV) inhibition in EBNA-1 counter-screen. P03206. ZTA-DNA binding, fluorescence polarization. inhibition, % at 11 µM. hit rate 0.15% among 320,000. AID 2234; in the data active means inhibition above about 33%
EBNA-1 inhibitor – EBNA-1 DNA-binding inhibitors, primary screen, biochemical, fluorescence polarization. inhibition, % at 14.8 µM. hit rate 0.34% among 300,000. AID 1950, 2009; in the data active means inhibition above about 28%
LANA-H2A inh – blockers of LANA interaction with H2A/H2B – biochemical, FP readout, HTS, primary screen; hit rate 0.6% among 320,000; inhibition, % (no concentration beside the values); Protein LANA1 (Human herpesvirus 8 type P (isolate GK18)), Q9QR71; cell-free LANA-H2A/H2B peptide, fluorescence polarization; in the data active means inhibition mostly above about 10%, no sharp cut-off; inactive means mostly below about 6.7%
Bfl-1 A1 inh – caspase 3/7 activation in MEF A1-2A-BIM cells, primary screen, A1 inhibitor project, cell-based, luminescence, HTS | caspase activation, % (test concentration not listed) | Caspase-Glo 3/7 luminescence, 3 h; percent of clofoctol response, vehicle zero | hit rate 0.066% among 330,000;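 active means over half of replicate activation scores above 10%, or exactly half above 10 with the replicate mean above 10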
HNF4A DNA FP – change in binding of human HNF4A to DNA, primary screen, biochemical, fluorescence polarization, FITC-DNA | Hepatocyte nuclear factor 4-alpha (Homo sapiens), P41235 | 1 h | activity change, % at 10 µM | hit rate 0.3% among 360,000; in the data active means activity change above about 30%, passing the limit was not always enough
CSN inh – inhibitors of CSN-mediated cullin deneddylation, primary screen, biochemical, fluorescence polarization, uHTS. AID 651999, 2013. inhibition, % at 12.5 µM. hit rate 0.38% among 360,000. Purified CSN, SCF-Nedd8-OG deneddylation;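 active means pattern-corrected inhibition above about 35%, with an unprinted fluorescence ratio check between 0.5 and 1.5, limit read from the data, passing the limit was not always enough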;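 further: 0% = enzyme with substrate and 100% = substrate without enzyme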
Target sequence (Q92905 whole entry, looked up, one chain of several): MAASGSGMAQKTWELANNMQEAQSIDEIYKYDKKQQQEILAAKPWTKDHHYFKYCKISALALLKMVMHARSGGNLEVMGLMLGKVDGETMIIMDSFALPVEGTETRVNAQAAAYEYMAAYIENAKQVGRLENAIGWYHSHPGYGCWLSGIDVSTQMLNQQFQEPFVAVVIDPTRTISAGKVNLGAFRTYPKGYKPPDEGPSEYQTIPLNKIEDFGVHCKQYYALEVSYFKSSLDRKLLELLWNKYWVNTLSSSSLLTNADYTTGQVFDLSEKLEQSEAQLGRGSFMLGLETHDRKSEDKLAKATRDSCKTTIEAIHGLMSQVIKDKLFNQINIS
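Test system: purified human Csn5 enzyme expressed in HEK293T cells. Amount: 0.24 nM enzyme. Reagent: SCFSkp2-Nedd8OG substrate at 10 nM final. Schedule: 90 min incubation of compound, enzyme and substrate at room temperature. Detection: fluorescence polarization. Read-out: % inhibition of substrate cleavage by Csn5.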
* = called active by the depositor; . = not tested or not shown; + = active, no number; ! = not confirmed by another sample.

SMILES | ZTA counter | EBNA-1 inhibitor | LANA-H2A inh | Bfl-1 A1 inh | HNF4A DNA FP | CSN inh
Fc1ccc2c(c1)C(c1ccc(N3CCOCC3)cc1)=NNC(c1cccs1)=N2 | -5 | 5 | 1 | -1 | 15 | 9
CCOC(=O)C(c1ccccc1)C(Nc1ccc(F)cc1)c1ccccn1 (stereo not drawn) | -9 | 0 | 21* | 0 | 2 | -5
Cc1ccc([C@@H]2C[C@H]3[C@@H](CN2S(=O)(=O)c2ccc(C)cc2)C(=O)C[C@@H](c2ccc(Cl)cc2)N3S(=O)(=O)c2ccccc2C)cc1 | . | . | . | . | -5 | -3
COc1ccc(NC(=O)c2cc(C3CCCCN3S(=O)(=O)Cc3ccccc3)on2)cn1 (stereo not drawn) | . | . | . | . | -2 | 2
CCOC(=O)CNC(=O)C1CCN(S(=O)(=O)c2ccc(-c3nn[nH]n3)cc2)CC1 | -8 | -6 | 0 | -1 | -1 | -4
Cc1ccc(C(=O)N=c2sccn2C)cc1S(=O)(=O)N1CCOCC1 | -1 | 8 | 2 | 0 | 37* | 0
O=C(NCCS(=O)(=O)NCc1ccccn1)c1ccccc1 | 3 | -3 | -2 | 0 | -1 | -1
Cc1ccc(S(=O)(=O)NCC(=O)NCC(=O)N(C)Cc2ccc3ccccc3c2)cc1C | -8 | 0 | 2 | 1 | 4 | 1
Cc1ccc(C)c2nc3sc(C(=O)N4CCCc5ccccc54)c(N)c3cc12 | 21 | 10 | 0 | 0 | 56* | 5
CN1CCN(c2ccc(-c3cccc(NC(=O)COc4ccc(Cl)cc4)c3)nn2)CC1 | 12 | 2 | 2 | -2 | 2 | 1
COc1ccc(CNC(=O)CCc2ccc(S(=O)(=O)N3CCCCCC3)cc2)cc1OC | . | . | . | . | 1 | -5
COC(=O)c1ccccc1NC(=O)CSc1nnc(C(CO)NC(=O)c2ccccc2Cl)n1C (stereo not drawn) | 4 | 3 | 5 | 0 | 37* | -6
COC(=O)CCN1CCc2cc(N=Nc3ccc([N+](=O)[O-])cc3)ccc21 | -2 | -15 | -1 | -5 | 0 | -9
COc1cc(/C=N/NC(=O)C(NC(=O)c2ccccc2)c2n[nH]c(=O)c3ccccc23)ccc1OCC(N)=O (stereo not drawn) | 10 | -8 | 22* | 0 | -1 | 1
CC1(C2CC2)NC(=O)N(CC(=O)Nc2ccc(C(F)(F)F)cc2)C1=O (stereo not drawn) | 4 | . | 12* | -1 | 0 | 2
Cc1cc(=O)oc2cc(OCC(=O)c3ccccc3)ccc12 | -2 | -2 | 11 | 1 | -4 | -1
COC/C=C/C1=CC2=CC(=O)C(C)(OC(=O)c3cnc4ccccc4n3)C(=O)C2=CN1CCN1CCOCC1 (stereo not drawn) | 1 | 10 | 18* | 0 | 1 | 2
CC(=O)Nc1ccc(NC(=O)CSc2nnc(-c3ccco3)o2)cc1 | -6 | 2 | 20* | 0 | -1 | -17
C[C@H](CO)N1C[C@H](C)[C@@H](CN(C)C(=O)Nc2ccc(C(F)(F)F)cc2)Oc2ccc(NC(=O)Nc3ccccc3)cc2C1=O | . | . | 143* | 1 | 2 | -4
Nc1ccc2c(c1)C(=NO)c1cc([N+](=O)[O-])ccc1-2 | . | . | . | . | 52* | 18
Cc1ccc(SCc2cc(=O)[nH]c(N3CCOCC3)n2)cc1 | -3 | 2 | 17* | 0 | 0 | -4
CCC1=C(OC(=O)N(CC)CC)N2C(=O)OC(=NCC3CC3)[C@]2(C)[C@H]2C1=CC[C@H]1C(=O)N(CC)C(=O)[C@H]12 | 8 | -4 | 4 | -1 | 0 | 0
CC(C)N(C(=O)[C@H]1C[C@H](CC(=O)NCC23CC4CC(CC(C4)C2)C3)C(=O)N2CCc3c([nH]c4cc(CCC(=O)N(C)C)ccc34)[C@]12C)C(C)C | . | . | . | . | 5 | 2
COc1cc(C(=O)Nc2nnc(-c3sccc3C)s2)cc(OC)c1OC | -10 | -5 | -7 | 0 | 7 | 59*
COc1ccc(/C=C2/CCC(CN3CCOCC3)C2=O)cc1 (stereo not drawn) | . | . | . | . | 2 | 1
CC(NC(=O)COC(=O)C1CCN(c2ccc(C(F)(F)F)cn2)CC1)c1ccc(Br)cc1 (stereo not drawn) | -4 | -5 | 1 | 0 | 2 | 2
CCNC(=O)CN(C1CCCCC1)S(=O)(=O)c1ccc(F)cc1 | 12 | 12 | 16 | 1 | 37* | 4
